MrgX1 PAM: positive allosteric modulators of MrgX1, primary screen, HEK293 cells, Fluo-4 calcium flux. FDSS; active compounds read high. B-score at 10 µM. Mas-related G-protein coupled receptor member X1 (Homo sapiens), Q96LB2. 310,000 tested, 0.63% active;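 active means plate-corrected calcium response at least 3 library SD above typical, normal starting fluorescence, not activating the receptor alone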;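 further: compound read alongside a low EC10 to EC30 dose of BAM8-22 agonist; peak minus trough fluorescence over baseline measured at the second addition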
Target sequence (Q96LB2 whole entry, looked up): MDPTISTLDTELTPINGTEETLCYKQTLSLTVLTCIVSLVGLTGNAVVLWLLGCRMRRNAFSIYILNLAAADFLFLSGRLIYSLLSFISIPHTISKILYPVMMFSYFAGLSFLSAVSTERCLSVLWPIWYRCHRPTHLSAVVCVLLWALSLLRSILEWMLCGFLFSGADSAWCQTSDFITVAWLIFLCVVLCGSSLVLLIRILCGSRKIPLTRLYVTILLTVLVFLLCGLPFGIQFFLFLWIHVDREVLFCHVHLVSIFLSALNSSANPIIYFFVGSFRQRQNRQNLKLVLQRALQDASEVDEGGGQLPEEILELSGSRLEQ
RGS4 block: RGS4 inhibitors, primary screen, cell-based, HEK293 M3R inducible RGS4, calcium flux; Regulator of G-protein signaling 4 (Homo sapiens), P49798; Fluo-4 calcium flux; active compounds read high; triggered by carbachol at its EC20; B-score at 10 µM; 310,000 tested, 0.45% active;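 active means B-score, a plate-corrected calcium signal, over three deviations above library mean, with baseline fluorescence within five deviations of library mean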;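 further: RGS4 expression induced by doxycycline in cells with stable M3 receptor; B-score is computed from the integrated fluorescence ratio over baseline after carbachol; higher B-score means a larger calcium signal and so more RGS4 inhibition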
Target sequence (P49798 whole entry, looked up): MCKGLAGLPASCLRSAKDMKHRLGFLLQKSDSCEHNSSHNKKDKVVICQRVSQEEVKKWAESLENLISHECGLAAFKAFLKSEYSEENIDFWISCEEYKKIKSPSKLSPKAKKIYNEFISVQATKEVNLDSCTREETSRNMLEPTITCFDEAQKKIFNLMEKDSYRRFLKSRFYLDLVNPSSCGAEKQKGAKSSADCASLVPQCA
MrgX1 antagonist: antagonists of human MrgX1 receptor, primary screen, HEK293 cells, Fluo-4 calcium flux; B-score at 10 µM; Mas-related G-protein coupled receptor member X1 (Homo sapiens), Q96LB2; BAM8-22 antagonism; active compounds read low; AID 588676, 2011; 310,000 tested, 1.3% active;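 active means calcium-response B-score plate-corrected more than 3 library SD below zero, starting fluorescence within 5 deviations, no agonist response on first addition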;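 further: peak minus trough fluorescence over baseline after final BAM8-22 challenge near maximal dose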
RGS4 act: RGS4 potentiators or activators, primary screen, cell-based, HEK293 M3R inducible RGS4, calcium flux; B-score at 10 µM; carbachol calcium flux Fluo4; active compounds read low; 310,000 tested, 0.92% active;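 active means B-score of the integrated calcium signal more than 4 SD below the library mean, with starting fluorescence not abnormally high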;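 further: negative B-score means reduced calcium response which marks RGS4 activation or potentiation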
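test system = HEK293 cells with stable M3R and inducible RGS4 | schedule = recording 10 s baseline at 1 Hz, 100 s post-agonist | technique = Fluo4-AM (2 µM) calcium-flux fluorescence, kinetic read | measure = Agonist-evoked peak-minus-minimum fluorescence over baseline, integrated ratio, B score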
MrgX1 ag: agonists of human MrgX1 receptor, primary screen, HEK293 cells, Fluo-4 calcium flux | AID 588627, 2011 | B-score at 10 µM | Fluo-4 calcium fluorescence, agonist mode; active compounds read high | Mas-related G-protein coupled receptor member X1 (Homo sapiens), Q96LB2 | 310,000 tested, 0.44% active;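 active means calcium response B-score plate-corrected fluorescence ratio at least 3 library SD, with starting fluorescence B-score inside 5 SD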
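Material – MrgX1-expressing HEK293 cells · Input – 15,000 cells seeded per well · Dosing – compound as first of three additions · Times – overnight seeding, then 1 h dark dye loading · Measured by – kinetic Fluo-4 NW fluorescence of intracellular calcium · Read-out – B-scored fluorescence response ratio · Benchmarks – positive and negative control wells on each plate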
MrgX1 ant reconf: MrgX1 receptor antagonists, duplicate retest, confirmation, HEK293 cells, Fluo-4 calcium flux; remaining BAM8-22 calcium response % of control (active compounds read low), % at 10 µM; 2,300 tested, 19% active; shares compounds with MrgX1 antagonist; AID 602420, 2012; BAM8-22 calcium flux; active compounds read low;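 active means remaining agonist calcium response no higher than 100% minus 3 SD of agonist-only control wells, with starting fluorescence near control levels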;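 further: agonist BAM8-22 given at a near maximal EC90 to ECmax level; peak minus minimum fluorescence divided by baseline after agonist addition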
HEK293 Ca flux: nonspecific calcium signal in parental HEK293, confirmation, counter-screen for MrgX1 antagonist project, parental HEK293 cells, Fluo-4 calcium flux. shares compounds with MrgX1 antagonist. Fluo-4 calcium fluorescence, FDSS. fluorescence ratio F(max-min)/F0 at 10 µM. 4,000 tested, 2% active. AID 624111, 2012;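 active means duplicate-averaged calcium fluorescence ratio at least three times the standard deviation of buffer wells, a nonspecific response in parental cells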
HEK293 Ca counter: calcium response in parental HEK293 cells, primary screen, counter-screen for MrgX1 allosteric activator project, cell-based, Fluo-4 calcium flux, duplicate. shares compounds with MrgX1 antagonist. AID 624114, 2012. Fluo-4 fluorescence ratio; active compounds read high. 4,000 tested, 0.4% active. fluorescence ratio F(max-min)/F0 at 10 µM;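 active means calcium fluorescence ratio, averaged over duplicates, at least 3 SD of the buffer-well ratio, meaning a nonspecific response in receptor-free cells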;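 further: untransfected parental HEK293 lacking MrgX1 used as counterscreen for MrgX1 allosteric activators; fluorescence change taken during the second addition on a kinetic imager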
HEK293 Ca cntr2: calcium response in parental HEK293 cells, primary screen, counter-screen for MrgX1 agonist project, cell-based, Fluo-4 calcium flux, duplicate, agonist mode; shares compounds with MrgX1 antagonist; fluorescence ratio F(max-min)/F0 at 10 µM; Fluo-4 calcium fluorescence (FDSS); active compounds read high; 4,000 tested, 8.7% active;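 active means calcium fluorescence ratio at least three times the spread of buffer wells, meaning a non-specific response in parental cells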
* marks the source's active call; other numbers are inactive results; i = inactive; . = no result shown. Compounds with a hit are over-represented: about 3.5% of the library has one in this group of screens.

SMILES | MrgX1 PAM | RGS4 block | MrgX1 antagonist | RGS4 act | MrgX1 ag | MrgX1 ant reconf | HEK293 Ca flux | HEK293 Ca counter | HEK293 Ca cntr2
CCc1ccc(-c2cc(C(=O)NCc3ccccn3)c3ccccc3n2)cc1 | i | i | -5.33* | i | i | 77.4%* | i | i | i
COc1ccc(-c2nc3ccccc3c(=O)n2CCOc2c(C)cccc2C)cc1 | i | i | -4.64* | i | i | i | 0.2* | i | i
Cc1ccc(C(=O)Nc2cccc(C(=O)NC3CCCC3)c2)cc1 | i | i | i | i | i | . | . | . | .
Cc1ccc(CN2CC(C(=O)Nc3ncccc3C)CC2=O)cc1 (stereo unspecified) | i | i | i | i | i | . | . | . | .
CCOC(=O)CSc1n[nH]c(-c2cccnc2)n1 | i | i | -6.96* | i | i | i | i | i | i
O=[N+]([O-])c1ccc(N2N=C(c3ccccc3)CC2c2ccccc2O)cc1 (stereo unspecified) | i | i | -16* | -9.35* | i | i | 0.562* | i | i
COc1cccc(C(=O)NCC(=O)N2CCC3(CC2)NCCc2[nH]cnc23)c1OC | i | i | i | i | i | . | . | . | .
COc1ccc2oc(C(=O)OCC(=O)NCc3ccccc3OC)c(C)c2c1 | i | i | -5.1* | i | i | i | i | i | i
O=C(CN1CCC(c2nc3ccccc3s2)CC1)NCc1ccccc1 | i | i | -5.41* | i | i | i | i | i | i
Cc1ccsc1C(=O)N(Cc1nnc(-c2ccccc2Cl)o1)C1CC1 | i | i | -5.8* | i | i | i | i | i | i
Cc1ccc2nsnc2c1NC(=O)COc1ccccc1F | i | i | -6.1* | i | i | 83.5%* | i | i | i
Cn1cnnc1SCC(=O)NCc1cccc(C(F)(F)F)c1 | i | i | -6.48* | i | i | i | i | i | i
O=C(NCCc1ccccc1)c1ccc(-c2ccccc2Cl)o1 | i | i | -4.59* | i | i | i | i | i | i
O=C(Nc1ccc(Cl)cc1)c1ccc2c(=O)n3c(nc2c1)CCCCC3 | i | i | i | i | i | . | . | . | .
O=[N+]([O-])c1c(Nc2ccc(O)cc2)cc(Cl)c2nonc12 | i | i | -14.5* | i | i | 15.7%* | i | i | i
CCn1c(=NC(=O)CN2C(=O)CCC2=O)sc2c(OC)ccc(OC)c21 | i | i | -8.23* | i | i | i | i | i | i
COc1ccc(-c2[nH]ncc2-c2csc(C)n2)c(O)c1 | i | i | i | i | i | . | . | . | .
CCOc1ccc(Cn2c(=O)oc3ccccc32)cc1 | i | i | i | i | i | . | . | . | .
Cc1cc(C)cc(NC(=O)COC(=O)CCCNC(=O)c2ccc(Cl)cc2)c1 | i | i | -9.69* | i | i | 76.6%* | i | i | i
Cc1nc2c(C(=O)N3CCN(C)CC3)cnn2c(C)c1Cc1ccc(Cl)cc1 | i | i | i | i | i | . | . | . | .
COC(=O)COc1cccc2c(=O)n(CC(=O)N3CCCc4ccccc43)ccc12 | i | i | -8.94* | i | i | i | i | i | i
COc1ccc(OC)c(NC(=O)Nc2cccc3ccccc23)c1 | i | i | -4.57* | i | i | i | i | i | i
Cc1c(NC(=O)Cc2noc3ccccc23)cccc1[N+](=O)[O-] | i | i | i | i | i | . | . | . | .
COc1ccc2cc(CCNC(=O)c3ccc(Br)o3)c(=O)[nH]c2c1 | i | i | -5.32* | i | i | i | i | i | i
O=C(NCc1cccnc1)c1cccs1 | i | i | i | i | i | . | . | . | .
O=C(NCCc1ccccc1)C(=O)NCC1OCCN1S(=O)(=O)c1cc(F)ccc1F (stereo unspecified) | i | i | i | i | i | . | . | . | .
